IC50 and Activity data for 16 compounds are collected here from ChEMBL document CHEMBL1157250, “Bioactive dibenzylbutyrolactone and dibenzylbutanediol lignans from Peperomia duclouxii” (J Nat Prod, 2006).

The nature of experiment [1]: Growth inhibition of human WI38 cells after 48 hrs by WST8 assay. The class given is cell-based. To be noted: WI-38, 48 h. The method, boiled down:
(§1)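 Cells seeded at ca. 5000 per well, held 24 h at 37 °C in 5% CO2, then exposed 48 h to samples dissolved in DMSO. Media with 10% FBS: WI-38 in Eagle's MEM, VA-13 in RITC 80-7, HepG2 in D-MEM. WST-8 formazan read at 450 nm. Viability is background-corrected versus control, IC50 is taken from viability–concentration plots, and values are means of three independent experiments.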

The next experiment deals with WI-38 VA13. Briefly: Growth inhibition of human VA13 cells after 48 hrs by WST8 assay. In kind it is functional, cell-based. The conditions noted are these: WI-38 VA13, 48 h. Put shortly: as §1
For another experiment, the system named is HepG2. Briefly: Growth inhibition of human HepG2 cells after 48 hrs by WST8 assay. The class given is functional, cell-based. The conditions noted are these: HepG2, 48 h. Put shortly: as §1
Experiment [2] in a line: Reversal of multidrug resistance in human 2780AD cells assessed as accumulation of calcein at 0.25 ug/mL after 15 mins by fluorescence technique relative to control. The class given is functional, A2780 ADR. The method, boiled down: (§2)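 MDR ovarian 2780AD cells (RPMI-1640, 10% FBS), ca. 1 × 10^5 per well, held 24 h at 37 °C in 5% CO2. Compounds in DMSO diluted with PBS(-) were added 15 min before calcein AM (1 µM in PBS(-) as added), incubated 60 min, then washed with cold PBS(-). Calcein fluorescence is given as a percentage of untreated control, mean of triplicates.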

A short description of experiment [3]: Reversal of multidrug resistance in human 2780AD cells assessed as accumulation of calcein at 0.25 ug/mL after 15 mins by fluorescence technique relative to verapamil. The class given is functional, A2780 ADR. Put shortly: (§3)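 Same 2780AD set-up: 24 h pre-culture, then a 15 min compound pre-exposure (DMSO/PBS(-) dilution), calcein AM added (1 µM in PBS(-) as added) for 60 min, cold PBS(-) washes, and a calcein fluorescence read. Accumulation is expressed relative to that obtained with verapamil at the same concentration, mean of triplicates.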

Experiment [4] is described as follows: Reversal of multidrug resistance in human 2780AD cells assessed as accumulation of calcein at 2.5 ug/mL after 15 mins by fluorescence technique relative to control. In kind it is functional, A2780 ADR. Put shortly: as §2
Experiment [5] can be described thus: Reversal of multidrug resistance in human 2780AD cells assessed as accumulation of calcein at 2.5 ug/mL after 15 mins by fluorescence technique relative to verapamil. In kind it is functional, A2780 ADR. Put shortly:
as §3

A short description of experiment [6]: Reversal of multidrug resistance in human 2780AD cells assessed as accumulation of calcein at 25 ug/mL after 15 mins by fluorescence technique relative to control. The class given is functional, A2780 ADR. Put shortly: as §2
The nature of experiment [7]: Reversal of multidrug resistance in human 2780AD cells assessed as accumulation of calcein at 25 ug/mL after 15 mins by fluorescence technique relative to verapamil. In kind it is functional, A2780 ADR. The method, boiled down:
as §3

In the case of `COc1cc(C[C@@H]2C(=O)OC[C@H]2Cc2cc(OC)c3c(c2)OCO3)cc(OC)c1OC`, the IC50 was above 232 µM in experiment [1], 118 µM in the experiment with WI-38 VA13 and 42.8 µM with HepG2. Also, the Activity is given as 96% in experiment [2]; 92% in experiment [3]; 99% in experiment [4]; 102% in experiment [5]; 155% in experiment [6]; 116% in [7].

Take `COc1cc(C[C@@H]2C(=O)OC[C@H]2Cc2cc(OC)c3c(c2)OCO3)ccc1O`: the results for the IC50 (in experiment [1]; in the experiment with WI-38 VA13; in the experiment on HepG2) were above 259 µM, 210 µM and 200 µM, respectively. Besides, the Activity in [2] was 77%; in experiment [3], 74%; in experiment [4] it was 86%; in experiment [5], 89%; in experiment [6], 85%; in [7], 64%.

`COc1cc(C[C@@H]2COC(=O)[C@H]2Cc2cc(OC)c3c(c2)OCO3)cc2c1OCO2`: the results for the IC50 (in experiment [1]; in the experiment with WI-38 VA13; with HepG2) were above 241 µM, 130 µM and 208 µM, respectively. The Activity was 93% in [2]; 104% in [3]; 91% in [4]; 86% in experiment [5]; 116% in [6]; 81% in experiment [7].

As to `COc1cc(C(=O)[C@@H]2C(=O)OC[C@H]2Cc2cc(OC)c3c(c2)OCO3)cc(OC)c1O`, the IC50 in experiment [1] came out at 172 µM; with WI-38 VA13, 127 µM; with HepG2, 185 µM.

Turning to `COc1cc(/C=C2/C(=O)OC[C@H]2Cc2cc(OC)c3c(c2)OCO3)cc(OC)c1O`, the IC50 in [1] was 241 µM; in the experiment on WI-38 VA13 it was 157 µM; with HepG2, 198 µM. Moreover, the Activity in experiment [2] is on record as 90%; in [3], 87%; in experiment [4], 90%; in experiment [5] it was 93%; in [6], 114%; in experiment [7], 86%.

Turning to `COc1cc([C@@H](O)[C@H]2C(=O)OC[C@@H]2Cc2cc(OC)c3c(c2)OCO3)cc(OC)c1O`, the IC50 in [1] was above 231 µM; in the experiment with WI-38 VA13, 229 µM; in the experiment with HepG2, above 231 µM. Besides, the Activity is 91% in experiment [2]; 88% in experiment [3]; 93% in experiment [4]; 96% in experiment [5]; 104% in experiment [6]; 78% in [7].

In the case of `COc1cc(C[C@@H]2COC(=O)[C@H]2Cc2ccc3c(c2)OCO3)cc2c1OCO2`, the IC50 (in experiment [1]; in the experiment on WI-38 VA13; with HepG2) was above 260 µM each time. The Activity in experiment [2] is 91%; in experiment [3] it was 102%; in [4], 74%; in experiment [5] it was 70%; in [6] it was 96%; in [7], 67%.

On to `COc1cc(C[C@@H]2C(=O)OC[C@H]2Cc2ccc3c(c2)OCO3)cc2c1OCO2`, for which the IC50 in experiment [1] is above 260 µM; in the experiment with WI-38 VA13 it was 23.2 µM; with HepG2, 26.4 µM. Further, the Activity is given as 80% in experiment [2]; 90% in experiment [3]; 109% in experiment [4]; 103% in experiment [5]; 124% in [6]; 86% in [7].

In the case of `COc1cc(C[C@@H](CO)[C@H](CO)Cc2cc(OC)c3c(c2)OCO3)cc2c1OCO2`, the IC50 in experiment [1] stood at 185 µM; in the experiment on WI-38 VA13, 219 µM; in the experiment with HepG2, 151 µM. Moreover, the Activity is 97% in experiment [2]; 93% in [3]; 103% in [4]; 107% in experiment [5]; 121% in experiment [6]; 91% in experiment [7].

As to `COc1cc(C[C@@H]2C(=O)OC[C@H]2Cc2ccc3c(c2)OCO3)cc(OC)c1O`, the IC50 in experiment [1] is above 259 µM; with WI-38 VA13, 183 µM; with HepG2, above 260 µM. In addition, the Activity is 93% in [2]; 90% in [3]; 94% in experiment [4]; 97% in [5]; 127% in [6]; 96% in [7].

Take `COc1cc(C[C@@H]2C(=O)OC[C@H]2Cc2cc(OC)c3c(c2)OCO3)cc(O)c1O`: the figures for the IC50 (in experiment [1]; in the experiment with WI-38 VA13; in the experiment with HepG2) were 141 µM, 181 µM and 162 µM, respectively. Further, the Activity was 98% in [2]; 110% in [3]; 91% in experiment [4]; 86% in experiment [5]; 120% in experiment [6]; 84% in experiment [7].

For the compound `COc1cc(C[C@H](COC(C)=O)[C@@H](COC(C)=O)Cc2cc(OC)c3c(c2)OCO3)cc2c1OCO2`, the IC50 (in experiment [1]; with WI-38 VA13; with HepG2) was above 199 µM throughout.

`COc1cc(C[C@@H]2C(=O)OC[C@H]2Cc2cc(OC)c3c(c2)OCO3)cc(OC)c1O`: the IC50 was 195 µM in [1], 130 µM in the experiment on WI-38 VA13 and 204 µM with HepG2. Also, the Activity in experiment [2] is recorded as 86%; in experiment [3], 83%; in [4], 91%; in experiment [5], 94%; in experiment [6], 129%; in [7], 97%.

Regarding `COc1cccc2c1C(=O)c1c(O)c3c(c(O)c1C2=O)C[C@@](O)(C(=O)CO)C[C@@H]3O[C@H]1C[C@H](N)[C@H](O)[C@H](C)O1` [DOXORUBICIN], the IC50 is 0.38 µM in experiment [1], 0.22 µM with WI-38 VA13 and 0.69 µM in the experiment with HepG2.

`CC(=O)O[C@H]1C(=O)[C@@]2(C)[C@H]([C@H](OC(=O)c3ccccc3)[C@]3(O)C[C@H](OC(=O)[C@H](O)[C@@H](NC(=O)c4ccccc4)c4ccccc4)C(C)=C1C3(C)C)[C@]1(OC(C)=O)CO[C@@H]1C[C@@H]2O` [PACLITAXEL]: the values for the IC50 (in experiment [1]; in the experiment with WI-38 VA13; in the experiment with HepG2) were 0.034 µM, 0.0043 µM and 6.9 µM, respectively.

As for `COc1ccc(CCN(C)CCCC(C#N)(c2ccc(OC)c(OC)c2)C(C)C)cc1OC` (centres undefined) [VERAPAMIL], the Activity in experiment [2] is given as 104%; in experiment [4], 106%; in [6], 144%.
